Measurements reported in ChEMBL document CHEMBL1138043, “Exploration of orally available calpain inhibitors 2: peptidyl hemiacetal derivatives” (J Med Chem, 2006).
In brackets after ≈: the same amount, converted by molar mass. Activity calls are given as the source filed them. The calls are words filed in the database; no cut-off is given here.

Assays:
[1] = molecular target: T1, Calpain-1 catalytic subunit (Homo sapiens, UniProt P07384); assay: Inhibition of human erythrocyte mu calpain
T1 sequence (P07384 whole entry): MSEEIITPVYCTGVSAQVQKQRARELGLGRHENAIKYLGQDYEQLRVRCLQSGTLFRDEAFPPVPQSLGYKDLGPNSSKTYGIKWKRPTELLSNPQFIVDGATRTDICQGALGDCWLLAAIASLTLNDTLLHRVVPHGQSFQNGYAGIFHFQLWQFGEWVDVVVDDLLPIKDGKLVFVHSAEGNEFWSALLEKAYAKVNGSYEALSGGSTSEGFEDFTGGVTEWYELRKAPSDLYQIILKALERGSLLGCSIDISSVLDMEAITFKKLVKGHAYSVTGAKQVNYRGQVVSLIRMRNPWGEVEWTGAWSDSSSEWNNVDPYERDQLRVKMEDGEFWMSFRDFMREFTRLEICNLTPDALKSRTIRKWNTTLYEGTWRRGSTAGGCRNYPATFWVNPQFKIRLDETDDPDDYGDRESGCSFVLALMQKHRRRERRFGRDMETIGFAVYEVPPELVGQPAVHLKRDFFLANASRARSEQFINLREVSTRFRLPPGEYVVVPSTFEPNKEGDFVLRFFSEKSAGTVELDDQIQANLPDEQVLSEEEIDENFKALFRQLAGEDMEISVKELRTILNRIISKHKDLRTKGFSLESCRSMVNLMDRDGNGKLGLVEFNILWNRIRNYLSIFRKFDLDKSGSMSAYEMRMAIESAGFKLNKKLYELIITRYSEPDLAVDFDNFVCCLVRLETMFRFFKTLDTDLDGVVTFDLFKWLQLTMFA
Procedure, shortened: (§1)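 Casein substrate at 0.5 mg/mL in 50 mM Tris-HCl pH 7.4 with 20 mM dithiothreitol and 1.0 nmol enzyme. Inhibitors were added in DMSO. Reaction was started with 20 mM CaCl2; blank wells received 1 mM EDTA instead. Incubation ran 60 min at 30 °C. Percent inhibition came from OD differences. IC50 is the mean of two independent determinations.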

[2] = molecular target: T2, Calpain-2 catalytic subunit (Sus scrofa, UniProt P43367); assay: Inhibition of porcein kidney m calpain; procedure, shortened: as §1
T2 sequence (P43367 whole entry): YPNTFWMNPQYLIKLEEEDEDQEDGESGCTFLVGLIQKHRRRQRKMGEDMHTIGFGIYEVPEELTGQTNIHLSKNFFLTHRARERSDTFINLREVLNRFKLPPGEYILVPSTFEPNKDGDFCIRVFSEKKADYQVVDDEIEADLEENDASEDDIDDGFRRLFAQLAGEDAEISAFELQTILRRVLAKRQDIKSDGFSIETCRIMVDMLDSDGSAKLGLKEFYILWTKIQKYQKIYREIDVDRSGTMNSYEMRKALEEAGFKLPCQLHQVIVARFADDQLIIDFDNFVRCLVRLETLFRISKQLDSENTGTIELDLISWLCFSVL

[3] = Aqueous solubility at pH 7 at 25 degreeC; format: physicochemical
[4] = Metabolic stability in human hepatic S9 fraction after 0.5 hrs; format: ADME; conditions: liver S9 fraction, read-out: Stability
Procedure, shortened: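 Compound at 5 µM final (added in acetonitrile) was incubated with human hepatic S9 in 50 mM potassium phosphate pH 7.4. An NADPH-generating system was present (3 mM MgCl2, 1 mM NADP+, 5 mM glucose-6-phosphate, 1 U/mL G6PDH). Incubation ran 30 min at 37 °C and was quenched with acetonitrile. Residual parent was measured by LC-UV or LC-MS/MS, n = 1.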

[5] = Apparent permeability from apical to basolateral side of the Caco-2 cell; format: ADME, cell-based; conditions: human
[6] = Lipophilicity, log D of the compound; format: physicochemical; conditions: octanol/water
[7] = AUC (0-infinity) in Sprague-Dawley rat at 3 mg/kg, iv; format: ADME, organism-based; parameters: time infinity, dose 3 mg/kg, route intravenous; conditions: plasma
Procedure, shortened: (§2)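 Male Sprague-Dawley rats (200-250 g), single dose. Oral dosing as a suspension in 0.5% carboxymethyl cellulose; iv dosing at 10 mg/mL in 60% poly(ethylene glycol)/40% water. Plasma was taken from abdominal aorta blood under isoflurane at 0.1 (iv only), 0.25, 0.5, 1, 2, 4 and 8 h, with n = 4 or 5 per time point. Samples underwent solid-phase extraction and LC-MS/MS (MRM). Values are mean ± SD.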

[8] = AUC (0-infinity) in Sprague-Dawley rat at 500 mg/kg, po; format: ADME, organism-based; parameters: time infinity, dose 500 mg/kg, route oral; conditions: plasma; procedure, shortened: as §2
[9] = Cmax in Sprague-Dawley rat at 500 mg/kg, po; format: ADME, organism-based; parameters: dose 500 mg/kg, route oral; conditions: in vivo; procedure, shortened: as §2
[10] = Tmax in Sprague-Dawley rat at 500 mg/kg, po; format: ADME, organism-based; parameters: dose 500 mg/kg, route oral; conditions: in vivo; procedure, shortened: as §2
[11] = Terminal half life in Sprague-Dawley rat at 3 mg/kg, iv; format: ADME, organism-based; parameters: dose 3 mg/kg, route intravenous; conditions: in vivo; procedure, shortened: as §2
[12] = Volume of distribution in Sprague-Dawley rat at 3 mg/kg, iv; format: ADME, organism-based; parameters: dose 3 mg/kg, route intravenous; conditions: in vivo, read-out: Vdss; procedure, shortened: as §2
Rattus norvegicus [13] = assay: Neuroprotective activity in Sprague-Dawley rat ischemia-reperfusion model measured as cell density in retinal ganglion cell layer at 500 mg/kg, po; format: functional, organism-based; parameters: dose 500 mg/kg
Procedure, shortened: (§3)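 Male Sprague-Dawley rats (150-250 g) received oral doses as a suspension in 0.5% CMC, 15 min before ischemia and again after reperfusion. Controls received vehicle. HE-stained nuclei in the ganglion cell layer 1-2 mm from the optic disk were counted over a 250 µm width at three sites. Comparison by Student t-test.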

[14] = Clearance in Sprague-Dawley rat at 3 mg/kg, iv; format: ADME, organism-based; parameters: dose 3 mg/kg, route intravenous; conditions: in vivo; procedure, shortened: as §2
[15] = Oral bioavailability in Sprague-Dawley rat; format: ADME, organism-based; conditions: in vivo; procedure, shortened: as §2
[16] = AUC (0-infinity) in Sprague-Dawley rat at 10 mg/kg, po; format: ADME, organism-based; parameters: time infinity, dose 10 mg/kg, route oral; conditions: plasma; procedure, shortened: as §2
[17] = Cmax in Sprague-Dawley rat at 10 mg/kg, po; format: ADME, organism-based; parameters: dose 10 mg/kg, route oral; conditions: in vivo; procedure, shortened: as §2
[18] = Tmax in Sprague-Dawley rat at 10 mg/kg, po; format: ADME, organism-based; parameters: dose 10 mg/kg, route oral; conditions: in vivo; procedure, shortened: as §2
Rattus norvegicus [19] = assay: Neuroprotective activity in Sprague-Dawley rat ischemia-reperfusion model measured as cell density in retinal ganglion cell layer at 100 mg/kg, po relative to control; format: functional; procedure, shortened: as §3
Rattus norvegicus [20] = assay: Neuroprotective activity in Sprague-Dawley rat ischemia-reperfusion model measured as cell density in retinal ganglion cell layer at 30 mg/kg, po relative to control; format: functional, organism-based; parameters: dose 30 mg/kg; procedure, shortened: as §3

SMILES | IC50 [1] [nM] | IC50 [2] [nM] | solubility [3] [µg/mL] | remaining at 0.5 h [4] [%] | AUC(0-inf) [7] [µM·h] | half-life [11] [min] | Vd [12] [L/kg] | clearance [14] [mL/min/kg] | bioavailability [15] [%] | other results
CC(C)C[C@H](NC(=S)Nc1ccccc1)C(=O)N[C@H]1CCOC1O (stereo partly specified) | 86 | 190 | – | 100 | 2.6 | 114 | 2.3 | 55 | 66 | AUC(0-inf) [16]: 5.7 µM·h; Cmax [17]: 5.6 µM; Tmax [18]: 15 min; Activity (Rattus norvegicus [19]): 6.38; Activity (Rattus norvegicus [20]): inactive
CC(C)[C@H](NS(=O)(=O)c1ccc(F)cc1)C(=O)N[C@H]1CCOC1O (stereo partly specified) | 880 | 2600 | 1500 (≈ 4160 µM) | 79 | – | – | – | – | – | –
CCCCNC(=O)C(=O)[C@H](CC(C)C)NC(=O)[C@@H](NS(=O)(=O)c1ccc(F)cc1)C(C)C | – | – | 5.3 (≈ 11.2 µM) | 25 | – | – | – | – | – | –

Second part, led by results:

IC50 [1] [nM] | IC50 [2] [nM] | solubility [3] [µg/mL] | remaining at 0.5 h [4] [%] | AUC(0-inf) [7] [µM·h] | half-life [11] [min] | Vd [12] [L/kg] | clearance [14] [mL/min/kg] | bioavailability [15] [%] | SMILES | other results
> 100000 | > 100000 | – | – | – | – | – | – | – | CC(C)C[C@@H](C#N)NC(=O)[C@@H](NS(=O)(=O)c1ccc(F)cc1)C(C)C | –
– | 49 | 100 (≈ 268 µM) | 3 | 1.5 | 42 | 6.1 | 89 | 18 | CC(C)C[C@@H](C=O)NC(=O)[C@@H](NS(=O)(=O)c1ccc(F)cc1)C(C)C | Papp A→B [5]: 2.6 ×10⁻⁶ cm/s; logD [6]: 1.7; AUC(0-inf) [8]: 45 µM·h; Cmax [9]: 9.4 µM; Tmax [10]: 60 min; Activity (Rattus norvegicus [13]): Active
– | – | – | 64 | – | – | – | – | – | CC(C)C[C@@H](/C=N/NC(=O)CN(C)C)NC(=O)[C@@H](NS(=O)(=O)c1ccc(F)cc1)C(C)C | –
